According to article PMC3078649 (Molecular pharmaceutics, 2010):

How the values were obtained:
MDCK cell monolayers = settings: shown previously; cited from earlier work
[1] = tested on: intercellular junctions of Caco-2 cell monolayers; assay: Inhibition of intercellular junction resealing; format: cell-based; settings: for Activity in the resealing assay compared to either ADT6 or HAV6: conjugates with aminocaproic acid (cap) linker; for Inhibition of resealing (% TEER difference between 8- and 2-h time points) compared to blank: AP-BL sides of Caco-2 monolayers (Fig. 5); for Inhibition of resealing of intercellular junctions (TEER time course): 0.5 mM peptide, AP-BL sides, conditioned Caco-2 monolayers
Procedure, shortened: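 Caco-2 cells were grown on 3 µm-pore Transwell inserts (50,000 cells/insert) and used on days 15–20. Initial TEER was taken after 1 h at 37 °C in HBSS pH 7.4 (10 mM Hepes, 1% glucose, 2.0 mM CaCl2). Cells were conditioned 2 h in calcium-free medium. Peptide (0.5 or 1.0 mM) in Ca-HBSS was added AP, BL or AP-BL, with blank and unrelated-peptide controls. TEER was read hourly, minus 90 Ω × cm2 background, in triplicate. Inhibition was the TEER change from 2 to 8 h.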

Caco-2 cell monolayers = assay: Peptide stability on Caco-2 cell monolayers; format: in vitro ADME
[2] = tested on: E-cadherin-mediated adhesion of Caco-2 cells; settings: shown previously; cited from earlier work
[3] = tested on: E-cadherin-mediated adhesion of Caco-2 cells; assay: Homotypic adhesion of Caco-2 single cells to attached cells; format: cell-based; settings: 250 µM peptide
Procedure, shortened: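 Single Caco-2 cells were released by Ca2+/Mg2+-free EBSS (1 h, 37 °C) and labelled with BCECF-AM. They were added at 5 × 10^4 cells/well to Caco-2 monolayers pretreated 2 h at 37 °C in Ca2+-free EBSS (1 mM Mg2+, 0.1% BSA). Co-incubation with peptide was 2 h at 37 °C. Positive control was anti-E-cadherin antibody DECMA-1 at 1:100. Unbound cells were removed and attached cells lysed; fluorescence was read at ex 485/em 530 nm.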

EC5 domain of E-cadherin = settings: cited from earlier work
blood brain barrier [4] = assay: In situ rat brain perfusion, 14C-mannitol permeation; format: in vivo; settings: for Enhancement of 14C-mannitol permeation through the BBB compared to vehicle: 1.0 mM test substance pre-perfused 4 min at 10 ml/min, triplicate
Procedure, shortened: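 Perfusion was 4 min with vehicle (0.5% Tween in sterile saline) or 1.0 or 0.5 mM peptide, then immediately 4 min with 14C-mannitol (10 µCi). Brain radioactivity was measured in triplicate, reported as mean ± SD, and compared with vehicle (p < 0.05).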

blood brain barrier [5] = assay: In situ rat brain perfusion, [3H; format: in vivo; settings: 1.0 mM HAV6 first, then daunomycin with 500 µM verapamil; p < 0.001 (Fig. 3 E)

Ac-ADTPPV-NH2 [ADT6]
Enhancement of 14C-mannitol permeation through MDCK cell monolayers (MDCK cell monolayers): enhance ^14C-mannitol through MDCK cell monolayers

Ac-DTPPV-cap-SHAVSS-NH2
Activity in the resealing assay compared to either ADT6 or HAV6 [1]: did not show any improved activity

Ac-HSVSAS-NH2 [HAVscr, reference compound]
Inhibition of resealing (% TEER difference between 8- and 2-h time points) compared to blank ([1]; 1.0 mM peptide): could not suppress the resealing

Ac-LFSHAVSSNG-NH2 [HAV10]
Enhancement of 14C-mannitol permeation through MDCK cell monolayers (MDCK cell monolayers): enhance ^14C-mannitol through MDCK cell monolayers
Peptide concentration remaining (Caco-2 cell monolayers; 100 µM peptide, apical side of Caco-2 cell monolayers, 8 h incubation): 80%
Inhibition of homotypic Caco-2 cell adhesion [2]: inhibit the homotypic Caco-2 cell adhesion
Inhibition of resealing of intercellular junctions (TEER time course) [1]: not at 0.5 mM

Ac-NDDGGQFVVT-NH2 [BLG3]
Inhibition of resealing (% TEER difference between 8- and 2-h time points) compared to blank ([1]; 1.0 mM peptide): could not inhibit the resealing

Ac-QDPELPDKNM-NH2 [BLG2]
Potency in blocking homotypic cell-cell adhesion relative to BLG1 and BLG4 [3]: more potent

Ac-QGADTPPVGV-NH2 [ADT10]
Enhancement of 14C-mannitol permeation through MDCK cell monolayers (MDCK cell monolayers): enhance ^14C-mannitol through MDCK cell monolayers
Inhibition of resealing of intercellular junctions (TEER time course) [1]: still active
Inhibition of resealing (% TEER difference between 8- and 2-h time points) compared to blank ([1]; 1.0 mM peptide): significantly suppress the resealing

Ac-SHAVSS-NH2 [HAV6]
Metabolic stability on Caco-2 cell monolayer (Caco-2 cell monolayers; 96-h incubation on Caco-2 cell monolayer): metabolically stable
Binding to the expressed EC5 domain by NMR spectroscopy (EC5 domain of E-cadherin): bind the expressed EC5 domain
Amount of mannitol delivered to the brain: lowering when HAV6 was lowered from 1.0 mM to 0.5 mM (blood brain barrier [4]; 0.5 mM versus 1.0 mM HAV6): 40%
Enhancement of 14C-mannitol permeation through the BBB compared to vehicle (blood brain barrier [4]): significantly enhanced
Amount of daunomycin in the brain compared to vehicle-treated BBB (blood brain barrier [5]): tremendous increase

Ac-SHAVSS-cap-ADTPPV-NH2
Activity in the resealing assay compared to either ADT6 or HAV6 [1]: did not show any improved activity

Ac-SSVAHS-NH2 [HAVrev, reference compound]
Inhibition of resealing (% TEER difference between 8- and 2-h time points) compared to blank ([1]; 1.0 mM peptide): could not suppress the resealing

Ac-TYRIWRDTAN-NH2 [BLG4]
Binding to the expressed EC5 domain by NMR spectroscopy (EC5 domain of E-cadherin): bind the expressed EC5 domain
Rank of inhibitory activity in the resealing assay among BLG peptides ([1]; 1.0 mM peptide, AP-BL sides (Fig. 5)): best inhibitory activity
Inhibition of resealing (% TEER difference between 8- and 2-h time points) compared to blank ([1]; 1.0 mM peptide): significantly suppress the resealing

EATDSG [LABL6, reference compound]
Enhancement of 14C-mannitol permeation through the BBB compared to vehicle (blood brain barrier [4]): did not enhance
